Data reported in ChEMBL document CHEMBL5137098, “Discovery of Substituted Di(pyridin-2-yl)-1,2,4-thiadiazol-5-amines as Novel Macrofilaricidal Compounds for the Treatment of Human Filarial Infections” (J Med Chem, 2022).
Values after ≈ are worked out from the molar mass of the structure shown.

Experiments:
[1] = Metabolic stability in rat liver S9 fraction assessed as compound remaining at 3 uM measured at 60 mins by LC-MS/MS analysis; assay type: ADME, subcellular; conditions: read-out: Stability
[2] = Metabolic stability in human liver S9 fraction assessed as compound remaining at 3 uM measured at 60 mins by LC-MS/MS analysis; assay type: ADME, subcellular; conditions: read-out: Stability
[3] = Metabolic stability in rat liver microsome assessed as compound remaining at 3 uM measured at 30 mins in presence of NADPH by LC-MS/MS analysis; assay type: ADME; conditions: liver microsomes, read-out: Stability
Procedure, shortened: (§1)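 Liver microsomes at 0.3 mg/mL with 1 mM NADPH in 200 mM phosphate buffer plus 2 mM MgCl2, pH 7.4, at 37 °C. Substrate 3 µM, incubated 30 min, triplicate. Percent remaining measured by LC-MS/MS.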

[4] = Metabolic stability in human liver microsome assessed as compound remaining at 3 uM measured at 30 mins in presence of NADPH by LC-MS/MS analysis; assay type: ADME; conditions: liver microsomes, read-out: Stability; procedure, shortened: as §1
Onchocerca gutturosa = experiment: Anti-filarial activity against Onchocerca gutturosa adult worms assessed as reduction in worm motility measured every 24 hrs for 5 days by olympus inverted microscopic analysis; assay type: functional, organism-based
Procedure, shortened: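 Adult worm motility read every 24 h, ending at 120 h. Serial 1-in-4 drug dilutions run to the activity endpoint. EC50 for motility reduction given as geomean, n=2.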

[5] = Kinetic solubility of compound incubated for 24 hrs; assay type: physicochemical; conditions: for Kinetic_solubility: 24 h
Procedure, shortened: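 10 mM DMSO stock diluted into buffer to 200 µM final, 2% DMSO, run in duplicate. Buffers were pH 7.4 0.1 M potassium phosphate, pH 2.2, 6.8 and 5. Shaken 24 h at room temperature in a filter plate, then filtered by positive pressure. Single-point calibration against DMSO standards.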

[6] = Octanol/water distribution coefficient, logD of the compound at pH 7.4 sonicated for 30 mins followed by 24 hrs shaking; assay type: physicochemical
Procedure, shortened: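 Octanol/pH 7.4 0.1 M potassium phosphate partition. Sample at 1000 uM from 10 mM DMSO stock, 10% DMSO final. Sonicated 30 min, then shaken 24 h at 750 rpm at room temperature. Plate centrifuged 3600 rpm for 30 min.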

Onchocerca volvulus = experiment: Antiparasitic activity against Onchocerca volvulus L5 assessed as reduction in motility at 1 uM; set-up: scale not given: the % may be the effect or the level left
[7] = Mutagenicity in Salmonella typhimurium TA98 in presence of liver S9 fraction by AMES test; assay type: toxicity, subcellular; conditions: salmonella enterica subsp. enterica serovar typhimurium
[8] = Mutagenicity in Salmonella typhimurium TA100 in presence of liver S9 fraction by AMES test; assay type: toxicity, subcellular; conditions: salmonella enterica subsp. enterica serovar typhimurium
[9] = Mutagenicity in Salmonella typhimurium TA1535 in presence of liver S9 fraction by AMES test; assay type: toxicity, subcellular; conditions: salmonella enterica subsp. enterica serovar typhimurium
[10] = Mutagenicity in Salmonella typhimurium TA97 in presence of liver S9 fraction by AMES test; assay type: toxicity, subcellular; conditions: salmonella enterica subsp. enterica serovar typhimurium
[11] = Mutagenicity in Escherichia coli WP2 uvrA in presence of liver S9 fraction by AMES test; assay type: toxicity, subcellular
[12] = Mutagenicity in Salmonella typhimurium TA98 in absence of liver S9 fraction by AMES test; assay type: toxicity; conditions: salmonella enterica subsp. enterica serovar typhimurium
[13] = Mutagenicity in Salmonella typhimurium TA100 in absence of liver S9 fraction by AMES test; assay type: toxicity; conditions: salmonella enterica subsp. enterica serovar typhimurium
[14] = Mutagenicity in Salmonella typhimurium TA1535 in absence of liver S9 fraction by AMES test; assay type: toxicity; conditions: salmonella enterica subsp. enterica serovar typhimurium
[15] = Mutagenicity in Salmonella typhimurium TA97 in absence of liver S9 fraction by AMES test; assay type: toxicity; conditions: salmonella enterica subsp. enterica serovar typhimurium
[16] = Mutagenicity in Escherichia coli WP2 uvrA in absence of liver S9 fraction by AMES test; assay type: toxicity
P-glycoprotein (human) = experiment: Efflux ratio of apparent permeability in MDCK-II cells expressing human P-glycoprotein gene at 10 uM measured at 2 hrs by LC-MS/MS analysis; assay type: ADME, cell-based, Canis lupus familiaris; conditions: dog, MDCK-MDR1
[17] = Metabolic stability in mouse liver microsome assessed as compound remaining at 3 uM measured at 30 mins in presence of NADPH by LC-MS/MS analysis; assay type: ADME; conditions: liver microsomes, read-out: Stability; procedure, shortened: as §1
Litomosoides sigmodontis [18] = experiment: Antiparasitic activity against Litomosoides sigmodontis infected in BALB/c mouse assessed as reduction in worm burden at 10 mg/kg, po qd administered for 7 days; assay type: functional; set-up: scale not given: the % may be the effect or the level left; conditions: time 7 day
Litomosoides sigmodontis [19] = experiment: Antiparasitic activity against Litomosoides sigmodontis infected in BALB/c mouse assessed as reduction in worm burden at 30 mg/kg, sc BID administered for 7 days; assay type: functional; set-up: scale not given: the % may be the effect or the level left; conditions: time 7 day
Litomosoides sigmodontis [20] = experiment: Antiparasitic activity against Litomosoides sigmodontis infected in BALB/c mouse assessed as reduction in worm burden at 30 mg/kg, po BID administered for 6 days; assay type: functional; set-up: scale not given: the % may be the effect or the level left; conditions: time 6 day
Litomosoides sigmodontis [21] = experiment: Antiparasitic activity against Litomosoides sigmodontis infected in BALB/c mouse assessed as reduction in worm burden at 30 mg/kg, po BID administered for 7 days; assay type: functional; set-up: scale not given: the % may be the effect or the level left; conditions: time 7 day
Litomosoides sigmodontis [22] = experiment: Antiparasitic activity against Litomosoides sigmodontis infected in BALB/c mouse assessed as reduction in worm burden at 30 mg/kg, po TID administered for 5 days; assay type: functional; set-up: scale not given: the % may be the effect or the level left; conditions: time 5 day

Structure (SMILES)	remaining at 1 h, 3 µM [1] [%]	remaining at 1 h, 3 µM [2] [%]	also measured
COc1ccc(Nc2nc(-c3ccccn3)cs2)nc1	51	59	–
CNc1cccnc1Nc1nc(-c2ccc(OC(C)C)cn2)ns1	73	86	–
CC(C)Oc1cnc(-c2nsc(Nc3ncccc3C(C)C)n2)cc1C(F)(F)F	–	–	remaining at 0.5 h, 3 µM [3]: 96%; remaining at 0.5 h, 3 µM [4]: 97%
Cc1cccnc1-c1nsc(Nc2ccc(N3CCCC3)cn2)n1	61	86	EC50 (Onchocerca gutturosa): 40 nM; solubility kinetic at 24 h ([5]; read-out: Kinetic_solubility): 2.17 µM (≈ 0.734 µg/mL); logD at 24.5 h [6]: 2.65
Cc1cccnc1Nc1nc(-c2cc(C(=O)N(C)C)c(OC(C)C)cn2)ns1	–	–	remaining at 0.5 h, 3 µM [3]: 90%; remaining at 0.5 h, 3 µM [4]: 91%
Cc1cccnc1Nc1nc(-c2cc(C#N)ccn2)ns1	78	65	–
Cc1ccnc(-c2nsc(Nc3ncccc3C(F)(F)F)n2)c1	61	56	–
Cc1cccnc1Nc1nc(-c2ccc(OC3CCN(C4CC4)CC3(F)F)cn2)ns1 (stereo not drawn)	32	52	–
CC(C)c1cccnc1Nc1nc(-c2ccc(OC3CC3)cn2)ns1	78	39	Kinetic_solubility [5]: 0.2 µM; Activity (Onchocerca volvulus): 100%
CC(C)Oc1ccc(-c2nsc(Nc3ncccc3N(C)C)n2)nc1	79	86	Activity [7]: Non-Toxic; Activity [8]: Non-Toxic; Activity [9]: Non-Toxic; Activity [10]: Non-Toxic; Activity [11]: Non-Toxic; Activity [12]: Non-Toxic; Activity [13]: Non-Toxic; Activity [14]: Non-Toxic; Activity [15]: Non-Toxic; Activity [16]: Non-Toxic; Activity (Onchocerca volvulus): 100%
CC(=O)N(C)c1cc(C(F)(F)F)cnc1Nc1nc(-c2ccc(OC(C)C)cn2)ns1	–	–	efflux ratio at 2 h, 10 µM (P-glycoprotein (human)): 4.1
Cc1cccnc1Nc1nnc(-c2ccc(OC3CCOCC3)cn2)o1	–	–	remaining at 0.5 h, 3 µM [3]: 39%; remaining at 0.5 h, 3 µM [4]: 83%
c1ccc(Nc2nc(-c3ccccn3)ns2)nc1	83	83	–
Cc1cccnc1Nc1nc(-c2ccc(OC3CC3)cn2)ns1	61	76	Activity (Onchocerca volvulus): 100%
Cc1cccnc1N(c1nc(-c2ccc(OC(C)C)cn2)ns1)C(C)C	60	79	–
Cc1cccnc1Nc1nsc(-c2ccc(OC3CCOCC3)cn2)n1	–	–	remaining at 0.5 h, 3 µM [3]: 89%; remaining at 0.5 h, 3 µM [4]: 77%
Cc1cccnc1Nc1nnc(-c2ccc(OC3CCOCC3)cn2)s1	–	–	remaining at 0.5 h, 3 µM [3]: 89%; remaining at 0.5 h, 3 µM [4]: 100%
Cc1cccnc1Nc1nc(-c2cc(C3CCN(C)CC3)ccn2)ns1	81	78	–
Cc1cccnc1Nc1nc(-c2ncc(OC(C)C)cn2)ns1	–	–	remaining at 0.5 h, 3 µM [3]: 90%; remaining at 0.5 h, 3 µM [4]: 96%
CC(C)Oc1ccc(-c2nsc(N(C)c3ncccc3C(C)C)n2)nc1	4	32	–
Cc1cccnc1Nc1nc(-c2ccc(C#N)cn2)ns1	73	66	–
CC(C)Oc1cnc(-c2nsc(Nc3ncccc3N3CCCC3=O)n2)cc1C(F)(F)F	–	–	efflux ratio at 2 h, 10 µM (P-glycoprotein (human)): 3.9
CC(C)Oc1cc(-c2nsc(Nc3ncccc3N(C)C)n2)ncc1C(F)(F)F	8	100	–
CC(C)c1cnc(Nc2nc(-c3ncccc3OC3CC3)ns2)cc1C(F)(F)F	93	100	–
Cc1cccnc1Nc1n[nH]c(-c2ccc(OC3CCOCC3)cn2)n1	–	–	remaining at 0.5 h, 3 µM [4]: 92%; remaining at 0.5 h, 3 µM [17]: 70%
Cc1cccnc1Nc1nc(-c2ccc(C(=O)N(C)C)cn2)ns1	94	97	–

Structure (SMILES)	remaining at 1 h, 3 µM [1] [%]	remaining at 1 h, 3 µM [2] [%]	also measured
COc1cccnc1Nc1nc(-c2ccc(OC(C)C)cn2)ns1	100	100	–
Cc1cccnc1Nc1nc(-c2ccc(OC(C)C)cn2)ns1	100	100	Activity (Litomosoides sigmodontis [18]): 58.8%
CC(=O)N(C)c1cccnc1Nc1nc(-c2cc(C(F)(F)F)c(OC(C)C)cn2)ns1	–	–	efflux ratio at 2 h, 10 µM (P-glycoprotein (human)): 4.5
CC(C)Oc1ccc(-c2nsc(Nc3cc(C(F)(F)F)c(C(C)C)cn3)n2)nc1	100	100	–
Cc1cccnc1Nc1nc(-c2ccc(OC3CCOCC3)cn2)ns1	82	84	–
Cc1cccnc1Nc1nc(-c2ccc(OC3CC4(C3)CN(C3CC3)C4)cn2)ns1	53	58	–
CN1CCC(Oc2ccc(Nc3nc(-c4ccccn4)ns3)nc2)CC1	99	88	–
Cc1cccnc1Nc1nc(-c2ccc(OC3CCN(C4CC4)CC3)cn2)ns1	76	83	Activity (Litomosoides sigmodontis [19]): 85.5%
CC(C)c1ccnc(-c2nsc(Nc3ncccc3C(F)(F)F)n2)c1	27	45	–
CC(C)Oc1cnc(-c2nsc(Nc3ncccc3N(C)C(=O)C3CC3)n2)cc1C(F)(F)F	–	–	efflux ratio at 2 h, 10 µM (P-glycoprotein (human)): 2.2
CC(C)c1ccnc(-c2nsc(Nc3cc(C(F)(F)F)ccn3)n2)c1	45	65	Activity (Litomosoides sigmodontis [20]): 46%
CN(C)c1cccnc1Nc1nc(-c2ccc(OC3CC3)cn2)ns1	91	100	Activity (Onchocerca volvulus): 100%
Cc1cccnc1Nc1nc(-c2cc(C(=O)N(C)C)ccn2)ns1	78	89	–
CC(C)Oc1ccc(-c2nsc(Nc3ncccc3C(C)C)n2)nc1	82	99	Activity (Litomosoides sigmodontis [21]): 58.8%
CC(C)Oc1ccc(-c2nsc(Nc3ncccc3C(N)=O)n2)nc1	–	–	efflux ratio at 2 h, 10 µM (P-glycoprotein (human)): 4.6
CC(C)Oc1cnc(-c2nsc(Nc3ncccc3N(C)C)n2)cc1C(F)(F)F	–	–	remaining at 0.5 h, 3 µM [3]: 93%; remaining at 0.5 h, 3 µM [4]: 98%
COc1cccnc1Nc1nc(-c2cc(C)ccn2)ns1	70	72	–
Cc1cccnc1Nc1nc(-c2cnc(OC(C)C)cn2)ns1	74	81	–
CC(=O)N(C)c1cc(C(F)(F)F)cnc1Nc1nc(-c2cc(C(C)C)ccn2)ns1	–	–	efflux ratio at 2 h, 10 µM (P-glycoprotein (human)): 8.4
CC(=O)N(C)c1cc(C(F)(F)F)cnc1Nc1nc(-c2cc(OC(C)C)ccn2)ns1	–	–	Kinetic_solubility [5]: 0.4 µM; efflux ratio at 2 h, 10 µM (P-glycoprotein (human)): 15.2
Cc1cccnc1N(C)c1nc(-c2ccc(OC(C)C)cn2)ns1	81	96	–
CC(C)Oc1ccc(-c2nsc(Nc3ncccc3C(=O)N(C)C)n2)nc1	–	–	efflux ratio at 2 h, 10 µM (P-glycoprotein (human)): 11
COc1ccc(Nc2nc(-c3ccccn3)ns2)nc1	–	–	remaining at 0.5 h, 3 µM [3]: 78%; remaining at 0.5 h, 3 µM [4]: 90%; Activity (Litomosoides sigmodontis [22]): 50.1%
Cc1cccnc1Nc1nc(-c2ccc(OC3CCOCC3)cn2)no1	85	98	–
Cc1cccnc1Nc1nc(-c2cc(C#N)c(OC(C)C)cn2)ns1	84	100	–
